In ChEMBL document CHEMBL3596177:
The source made the active and inactive calls. No cut-off for these calls is given here.

What was measured:
[1] = Inhibition of Mycobacterium tuberculosis protein tyrosine phosphatase B expressed in Escherichia coli BL21/DE using pNPP substrate by spectrophotometry
How it was run: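 His-tagged mPTPB from pET28b in E. coli BL21/DE3, purified on Ni-NTA. The assay ran at 25°C in 50 mM 3,3-dimethylglutarate pH 7.0 with 1 mM EDTA, ionic strength 0.15 M (NaCl). Enzyme was added last, the reaction was quenched after 10 min with NaOH, and A405 was read. IC50 was fitted as AI/A0 = IC50/(IC50+[I]).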

[2] = Non-competitive inhibition of Mycobacterium tuberculosis protein tyrosine phosphatase B expressed in Escherichia coli BL21/DE using pNPP substrate by spectrophotometry based Lineweaver-Burk plot analysis
[3] = tested on: RAW264.7; assay: Inhibition of Mycobacterium tuberculosis protein tyrosine phosphatase B transfected in mouse RAW264.7 cells assessed as increase in ERK1/2 phosphorylation at 5 and 10 uM incubated for 1 hr followed by with IFNgamma stimulation for 1 hr by Western blotting method; format: cell-based
How it was run: (§1)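 RAW264.7 mouse macrophages transfected with mPTPB, grown in DMEM with 10% FBS, penicillin/streptomycin, 37°C, 5% CO2. Cells were seeded at 4 x 10⁴ per well and treated next day with inhibitor for 1 h, then with IFN-γ (200 U/ml) for 1 h. They were washed with cold PBS and lysed on ice 30 min. Cleared lysates were Western blotted for phospho-Erk1/2 and phospho-Akt.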

[4] = tested on: RAW264.7; assay: Inhibition of Mycobacterium tuberculosis protein tyrosine phosphatase B transfected in mouse RAW264.7 cells assessed as reduction in AKT phosphorylation at 5 and 10 uM incubated for 1 hr followed by with IFNgamma stimulation for 1 hr by Western blotting method; format: cell-based; how it was run: as §1
[5] = target: T1, Tyrosine-protein phosphatase non-receptor type 1 (Homo sapiens, UniProt P18031); assay: Inhibition of human PTP1B using pNPP substrate by spectrophotometry
T1 sequence (P18031 whole entry): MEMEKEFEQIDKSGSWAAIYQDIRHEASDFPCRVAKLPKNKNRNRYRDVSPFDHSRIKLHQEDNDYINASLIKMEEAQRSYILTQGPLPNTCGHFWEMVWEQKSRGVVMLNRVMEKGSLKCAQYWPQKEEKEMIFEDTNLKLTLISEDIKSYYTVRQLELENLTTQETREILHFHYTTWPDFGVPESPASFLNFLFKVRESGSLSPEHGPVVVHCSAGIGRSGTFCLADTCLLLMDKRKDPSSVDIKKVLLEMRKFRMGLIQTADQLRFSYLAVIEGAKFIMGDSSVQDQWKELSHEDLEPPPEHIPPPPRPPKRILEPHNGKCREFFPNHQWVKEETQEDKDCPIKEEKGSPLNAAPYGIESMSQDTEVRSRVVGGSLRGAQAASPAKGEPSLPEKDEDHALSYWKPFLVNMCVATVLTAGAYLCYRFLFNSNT

[6] = target: T2, Tyrosine-protein phosphatase non-receptor type 11 (Homo sapiens, UniProt Q06124); assay: Inhibition of human SHP2 using pNPP substrate by spectrophotometry
T2 sequence (Q06124 whole entry): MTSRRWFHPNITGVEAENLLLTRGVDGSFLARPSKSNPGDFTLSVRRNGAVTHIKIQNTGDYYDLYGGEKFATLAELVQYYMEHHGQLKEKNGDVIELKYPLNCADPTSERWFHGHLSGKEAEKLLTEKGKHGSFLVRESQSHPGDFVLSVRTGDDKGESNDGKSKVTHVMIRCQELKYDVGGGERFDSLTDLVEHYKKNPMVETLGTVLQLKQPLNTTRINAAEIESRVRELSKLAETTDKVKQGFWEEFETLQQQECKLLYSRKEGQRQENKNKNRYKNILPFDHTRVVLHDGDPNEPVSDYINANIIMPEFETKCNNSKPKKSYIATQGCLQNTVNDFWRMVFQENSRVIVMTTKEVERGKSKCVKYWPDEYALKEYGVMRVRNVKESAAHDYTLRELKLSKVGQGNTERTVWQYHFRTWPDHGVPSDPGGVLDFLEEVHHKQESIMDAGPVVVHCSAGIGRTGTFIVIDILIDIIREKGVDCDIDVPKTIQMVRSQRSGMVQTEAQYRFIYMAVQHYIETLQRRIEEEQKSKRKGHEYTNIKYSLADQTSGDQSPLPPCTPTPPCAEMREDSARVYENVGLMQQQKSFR

[7] = target: Tyrosine-protein phosphatase non-receptor type 6 (Homo sapiens, UniProt P29350); assay: Inhibition of human SHP1 using pNPP substrate by spectrophotometry
Sequence of Tyrosine-protein phosphatase non-receptor type 6 (P29350 whole entry): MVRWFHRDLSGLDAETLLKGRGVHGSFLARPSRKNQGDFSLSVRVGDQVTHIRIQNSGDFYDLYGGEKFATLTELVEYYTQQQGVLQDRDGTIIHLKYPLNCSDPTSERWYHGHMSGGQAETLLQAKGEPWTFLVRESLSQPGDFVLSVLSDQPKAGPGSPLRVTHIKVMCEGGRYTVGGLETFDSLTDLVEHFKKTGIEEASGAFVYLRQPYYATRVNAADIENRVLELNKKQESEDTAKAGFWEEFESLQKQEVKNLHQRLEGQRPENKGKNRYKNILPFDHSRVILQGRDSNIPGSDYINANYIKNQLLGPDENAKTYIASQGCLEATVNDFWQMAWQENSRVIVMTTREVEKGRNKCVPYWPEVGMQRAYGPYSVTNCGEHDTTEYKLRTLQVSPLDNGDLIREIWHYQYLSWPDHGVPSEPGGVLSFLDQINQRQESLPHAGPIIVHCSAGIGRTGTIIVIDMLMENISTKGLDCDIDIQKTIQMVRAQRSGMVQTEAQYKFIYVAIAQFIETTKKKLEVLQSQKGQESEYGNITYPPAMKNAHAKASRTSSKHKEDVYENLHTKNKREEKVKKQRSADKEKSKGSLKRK

[8] = target: T3, Tyrosine-protein phosphatase non-receptor type 9 (Homo sapiens, UniProt P43378); assay: Inhibition of human PTP-Meg2 using pNPP substrate by spectrophotometry
T3 sequence (P43378 whole entry): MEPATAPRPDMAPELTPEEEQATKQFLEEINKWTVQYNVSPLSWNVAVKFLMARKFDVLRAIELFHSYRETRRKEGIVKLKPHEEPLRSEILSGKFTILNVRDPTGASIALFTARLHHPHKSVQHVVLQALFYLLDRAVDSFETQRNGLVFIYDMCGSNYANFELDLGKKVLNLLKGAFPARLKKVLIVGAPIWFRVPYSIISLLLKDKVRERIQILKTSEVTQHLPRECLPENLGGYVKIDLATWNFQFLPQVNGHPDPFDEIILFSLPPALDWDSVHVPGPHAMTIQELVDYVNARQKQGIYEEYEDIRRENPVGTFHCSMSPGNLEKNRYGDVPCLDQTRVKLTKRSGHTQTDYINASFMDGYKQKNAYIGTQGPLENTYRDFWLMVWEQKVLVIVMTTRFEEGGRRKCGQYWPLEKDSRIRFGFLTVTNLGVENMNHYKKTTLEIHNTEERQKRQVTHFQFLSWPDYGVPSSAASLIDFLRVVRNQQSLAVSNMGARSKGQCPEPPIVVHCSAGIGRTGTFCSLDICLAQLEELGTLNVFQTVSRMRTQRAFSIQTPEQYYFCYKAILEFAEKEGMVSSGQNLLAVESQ

[9] = target: T4, Receptor-type tyrosine-protein phosphatase C (Homo sapiens, UniProt P08575); assay: Inhibition of human CD45 using pNPP substrate by spectrophotometry
T4 sequence (P08575 whole entry): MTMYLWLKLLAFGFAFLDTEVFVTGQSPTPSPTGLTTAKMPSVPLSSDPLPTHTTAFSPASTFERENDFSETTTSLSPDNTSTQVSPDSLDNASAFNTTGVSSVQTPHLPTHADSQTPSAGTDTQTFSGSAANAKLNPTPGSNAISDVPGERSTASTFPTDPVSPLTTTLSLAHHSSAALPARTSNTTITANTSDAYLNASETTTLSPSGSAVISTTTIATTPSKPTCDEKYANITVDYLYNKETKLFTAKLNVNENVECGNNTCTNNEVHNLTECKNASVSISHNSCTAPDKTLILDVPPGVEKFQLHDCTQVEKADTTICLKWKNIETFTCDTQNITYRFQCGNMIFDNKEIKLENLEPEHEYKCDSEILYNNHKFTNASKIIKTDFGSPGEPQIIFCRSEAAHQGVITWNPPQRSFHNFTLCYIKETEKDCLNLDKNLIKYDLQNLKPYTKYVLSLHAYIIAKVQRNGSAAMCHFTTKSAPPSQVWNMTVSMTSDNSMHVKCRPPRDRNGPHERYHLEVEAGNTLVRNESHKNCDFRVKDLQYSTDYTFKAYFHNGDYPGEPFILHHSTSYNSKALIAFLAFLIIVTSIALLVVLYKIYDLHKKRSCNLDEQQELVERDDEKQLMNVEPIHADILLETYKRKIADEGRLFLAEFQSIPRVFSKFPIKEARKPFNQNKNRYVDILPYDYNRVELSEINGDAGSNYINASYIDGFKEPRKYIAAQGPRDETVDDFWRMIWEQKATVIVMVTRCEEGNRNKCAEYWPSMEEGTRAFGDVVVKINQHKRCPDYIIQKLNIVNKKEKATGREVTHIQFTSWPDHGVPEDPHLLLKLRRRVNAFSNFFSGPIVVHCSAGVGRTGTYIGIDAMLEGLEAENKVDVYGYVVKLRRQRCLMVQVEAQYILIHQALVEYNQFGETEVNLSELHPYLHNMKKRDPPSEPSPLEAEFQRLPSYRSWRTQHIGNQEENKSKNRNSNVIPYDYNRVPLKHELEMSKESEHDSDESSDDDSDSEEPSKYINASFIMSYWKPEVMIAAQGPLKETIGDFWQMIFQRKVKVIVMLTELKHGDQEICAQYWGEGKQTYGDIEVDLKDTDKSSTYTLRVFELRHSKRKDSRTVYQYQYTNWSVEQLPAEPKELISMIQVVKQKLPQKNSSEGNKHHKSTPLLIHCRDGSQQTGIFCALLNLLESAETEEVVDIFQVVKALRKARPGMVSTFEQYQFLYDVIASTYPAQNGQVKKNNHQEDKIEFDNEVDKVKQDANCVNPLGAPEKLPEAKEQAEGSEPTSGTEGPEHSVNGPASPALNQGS

[10] = target: Receptor-type tyrosine-protein phosphatase epsilon (Homo sapiens, UniProt P23469); assay: Inhibition of human PTPepsilon using pNPP substrate by spectrophotometry
Sequence of Receptor-type tyrosine-protein phosphatase epsilon (P23469 whole entry): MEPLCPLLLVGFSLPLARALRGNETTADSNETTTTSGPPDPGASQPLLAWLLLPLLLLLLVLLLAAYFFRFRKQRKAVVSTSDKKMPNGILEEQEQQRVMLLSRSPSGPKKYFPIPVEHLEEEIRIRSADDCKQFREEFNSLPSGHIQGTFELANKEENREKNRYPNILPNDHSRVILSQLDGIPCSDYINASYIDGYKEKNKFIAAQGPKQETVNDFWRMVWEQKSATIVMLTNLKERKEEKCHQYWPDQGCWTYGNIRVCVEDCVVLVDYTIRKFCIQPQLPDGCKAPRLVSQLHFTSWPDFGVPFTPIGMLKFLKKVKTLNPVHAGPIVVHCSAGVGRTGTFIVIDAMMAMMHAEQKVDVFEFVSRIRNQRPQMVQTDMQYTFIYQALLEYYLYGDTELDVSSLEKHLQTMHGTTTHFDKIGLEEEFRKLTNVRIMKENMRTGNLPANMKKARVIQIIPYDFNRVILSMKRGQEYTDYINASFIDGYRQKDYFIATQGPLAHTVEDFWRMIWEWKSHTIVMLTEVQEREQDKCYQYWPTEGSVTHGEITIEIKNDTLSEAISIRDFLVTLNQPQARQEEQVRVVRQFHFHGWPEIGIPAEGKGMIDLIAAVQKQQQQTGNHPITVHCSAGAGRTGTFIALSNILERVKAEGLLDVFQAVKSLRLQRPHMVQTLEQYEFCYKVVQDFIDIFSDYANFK

[11] = target: Dual specificity protein phosphatase 3 (Homo sapiens, UniProt P51452); assay: Inhibition of human VHR using pNPP substrate by spectrophotometry
Sequence of Dual specificity protein phosphatase 3 (P51452 whole entry): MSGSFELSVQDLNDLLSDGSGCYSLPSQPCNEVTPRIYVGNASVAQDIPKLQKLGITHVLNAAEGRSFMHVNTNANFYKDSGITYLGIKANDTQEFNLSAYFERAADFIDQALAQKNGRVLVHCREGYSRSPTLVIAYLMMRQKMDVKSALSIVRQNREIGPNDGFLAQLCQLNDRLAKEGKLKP

[12] = target: T5, Laforin (Homo sapiens, UniProt O95278); assay: Inhibition of human laforin using pNPP substrate by spectrophotometry
T5 sequence (O95278 whole entry): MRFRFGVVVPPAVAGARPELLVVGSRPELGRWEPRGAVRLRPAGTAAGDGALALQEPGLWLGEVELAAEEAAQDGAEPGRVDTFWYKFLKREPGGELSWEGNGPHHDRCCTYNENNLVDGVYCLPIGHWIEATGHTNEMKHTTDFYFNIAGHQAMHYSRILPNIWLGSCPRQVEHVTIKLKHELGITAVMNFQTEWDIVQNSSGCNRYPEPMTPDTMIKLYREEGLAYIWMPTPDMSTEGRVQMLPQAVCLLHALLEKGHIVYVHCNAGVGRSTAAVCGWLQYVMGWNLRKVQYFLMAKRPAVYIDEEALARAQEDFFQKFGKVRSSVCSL

[13] = Selectivity index, ratio of IC50 for human PTP1B to IC50 for Mycobacterium tuberculosis protein tyrosine phosphatase B
[14] = Selectivity index, ratio of IC50 for human SHP2 to IC50 for Mycobacterium tuberculosis protein tyrosine phosphatase B
[15] = Selectivity index, ratio of IC50 for human SHP1 to IC50 for Mycobacterium tuberculosis protein tyrosine phosphatase B
[16] = Selectivity index, ratio of IC50 for human PTP-Meg2 to IC50 for Mycobacterium tuberculosis protein tyrosine phosphatase B
[17] = Selectivity index, ratio of IC50 for human CD45 to IC50 for Mycobacterium tuberculosis protein tyrosine phosphatase B
[18] = Selectivity index, ratio of IC50 for human PTPepsilon to IC50 for Mycobacterium tuberculosis protein tyrosine phosphatase B
[19] = Selectivity index, ratio of IC50 for human VHR to IC50 for Mycobacterium tuberculosis protein tyrosine phosphatase B
[20] = Selectivity index, ratio of IC50 for human laforin to IC50 for Mycobacterium tuberculosis protein tyrosine phosphatase B
[21] = tested on: RAW264.7; assay: Inhibition of Mycobacterium tuberculosis protein tyrosine phosphatase B transfected in mouse RAW264.7 cells assessed as increase in ERK1/2 phosphorylation at 10 uM incubated for 1 hr followed by with IFNgamma stimulation for 1 hr by Western blotting method; format: cell-based; how it was run: as §1
[22] = tested on: RAW264.7; assay: Inhibition of Mycobacterium tuberculosis protein tyrosine phosphatase B transfected in mouse RAW264.7 cells assessed as reduction in AKT phosphorylation at 10 uM incubated for 1 hr followed by with IFNgamma stimulation for 1 hr by Western blotting method; format: cell-based; how it was run: as §1

SMILES: Cc1cccc(Nc2nc3cc(O)c(C(=O)O)cc3s2)c1
- IC50 [1]: 15 µM

SMILES: O=C(O)c1cc2sc(Nc3ccccc3Cl)nc2cc1O
- IC50 [1]: 30 µM

SMILES: O=C(O)c1cc2sc(Nc3ccc(Cl)cc3Cl)nc2cc1O
- IC50 [1]: 5 µM

SMILES: O=C(O)c1cc2sc(Nc3ccc([N+](=O)[O-])cc3)nc2cc1O
- IC50 [1]: 50 µM

SMILES: O=C(O)c1cc2sc(Nc3cccc(Br)c3)nc2cc1O
- IC50 [1]: 2 µM
- Ki [2]: 1.5 µM
- inhibition [3]: Dose-dependent effect
- inhibition [4]: Dose-dependent effect
- IC50 [5]: 65 µM
- IC50 [6]: 50 µM
- IC50 [7]: 78 µM
- IC50 [8]: 69 µM
- IC50 [9]: > 100 µM
- IC50 [10]: > 400 µM
- IC50 [11]: 43 µM
- IC50 [12]: 56 µM
- Ratio IC50 [13]: > 20
- Ratio IC50 [14]: > 20
- Ratio IC50 [15]: > 20
- Ratio IC50 [16]: > 20
- Ratio IC50 [17]: > 20
- Ratio IC50 [18]: > 20
- Ratio IC50 [19]: > 20
- Ratio IC50 [20]: > 20

SMILES: O=C(O)c1cc2[nH]c(-c3ccccc3)nc2cc1O
- IC50 [1]: 32 µM

SMILES: O=C(O)c1cc2sc(Nc3cccc4ccccc34)nc2cc1O
- IC50 [1]: 60 µM

SMILES: O=C1COc2cc(O)c(C(=O)O)cc2N1
- IC50 [1]: > 100 µM

SMILES: O=C(O)c1cc2nc(NCc3ccccc3)oc2cc1O
- IC50 [1]: > 100 µM

SMILES: O=C(O)c1cc2[nH]c(=O)oc2cc1O
- IC50 [1]: > 100 µM

SMILES: CC(C)(C)c1ccc(Nc2nc3cc(O)c(C(=O)O)cc3s2)cc1
- IC50 [1]: 41 µM

SMILES: O=C(O)c1cc2sc(Nc3ccc(Cl)cc3)nc2cc1O
- IC50 [1]: 13 µM

SMILES: O=C(O)c1cc2sc(Nc3ccc(F)cc3)nc2cc1O
- IC50 [1]: 65 µM

SMILES: O=C(O)CN1CC(=O)Oc2cc(O)c(C(=O)O)cc21
- IC50 [1]: > 100 µM

SMILES: O=C(O)c1ccc2nc(Nc3ccccc3)sc2c1O
- IC50 [1]: 71 µM

SMILES: O=C(O)c1cc2sc(Nc3cccc(Cl)c3)nc2cc1O
- IC50 [1]: 21 µM

SMILES: O=C(O)c1cc2sc(Nc3ccccc3)nc2cc1O
- IC50 [1]: 25 µM
- inhibition [21]: inactive
- inhibition [22]: inactive

SMILES: CCNc1nc2cc(C(=O)O)c(O)cc2o1
- IC50 [1]: > 100 µM

SMILES: O=C(O)c1cc2nc(-c3ccccc3)oc2cc1O
- IC50 [1]: 27 µM

SMILES: Cc1ccccc1Nc1nc2cc(O)c(C(=O)O)cc2s1
- IC50 [1]: 31 µM
